The list is not random: actives were taken first. Their share in the collection is about 3.3%.
SENP8 block-1 – SENP8 protease inhibitors, primary screen, biochemical, luminescence | Sentrin-specific protease 8 (Homo sapiens), Q96LD8 | AID 2540, 2010 | inhibition, % at 10 µM | purified SENP8, Z-RLRGG-aminoluciferin cleavage | actives 1.2% (n = 330,000); in the data active means inhibition above about 50%
SENP8 block-2 – human SENP8 protease inhibitors, primary screen, biochemical, fluorescence, Nedd8 protein substrate, uHTS; inhibition, % at 20 µM; AID 602440, 2012; recombinant SENP8; Sentrin-specific protease 8 (Homo sapiens), Q96LD8; actives 0.64% (n = 360,000); in the data active means inhibition mostly above about 40%, no sharp cut-off; inactive means mostly below about 27%
NRP1-CendR mod – modulators of CendR peptide binding to NRP-1, primary screen, biochemical, fluorescence polarization, uHTS | Neuropilin-1 (Homo sapiens), O14786 | FAM-RPARPAR peptide binding to NRP-1 | inhibition, % at 25 µM | actives 0.85% (n = 360,000);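 active means inhibition or corrected inhibition above about 18%, plus a signal ratio from 0.5 to 1.5, limit read from the data, passing the limit was not always enough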
SENP1 FRET inh – human SENP1 catalytic domain inhibitors, primary screen, biochemical, FRET, uHTS; Sentrin-specific protease 1 (Homo sapiens), Q9P0U3; recombinant SENP1 catalytic domain, CyPet-SUMO1-YPet FRET cleavage; inhibition, % at 10 µM; actives 0.21% (n = 360,000); AID 624204, 2012;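 active means inhibition at least 30% at 10 µM, raw YFP signal under a set limit, fluorescence ratio 0.5 to 1.5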
Target sequence (Q9P0U3 419-644 limits assumed): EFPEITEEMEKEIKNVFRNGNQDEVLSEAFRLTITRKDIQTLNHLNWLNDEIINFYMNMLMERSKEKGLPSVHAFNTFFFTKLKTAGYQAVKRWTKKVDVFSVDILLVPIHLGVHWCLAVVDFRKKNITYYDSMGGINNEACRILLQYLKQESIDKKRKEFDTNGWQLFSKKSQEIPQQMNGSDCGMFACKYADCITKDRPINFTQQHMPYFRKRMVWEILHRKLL
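system = hSENP1 catalytic domain, recombinant | reagent = SFCypet-SUMO1-SFYpet substrate at 25 nM | doses = one dose per compound, 10 µM, 0.5% DMSO | incubation = enzyme reaction for 50 min at room temperature, dark | measured by = FRET, CFP and YFP emission | controls = no-enzyme low, enzyme-DMSO high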
SENP7 block – SENP7 protease inhibitors, primary screen, biochemical, luminescence, uHTS. recombinant SENP7, Z-RLRGG-aminoluciferin luminescence, 40 min. inhibition, % at 5 µM. actives 1.5% (n = 330,000). AID 434973, 2010;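 active means inhibition above about 50% at the single test dose, limit read from the data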
Target sequence (Q9BQF6 706-1050 limits assumed): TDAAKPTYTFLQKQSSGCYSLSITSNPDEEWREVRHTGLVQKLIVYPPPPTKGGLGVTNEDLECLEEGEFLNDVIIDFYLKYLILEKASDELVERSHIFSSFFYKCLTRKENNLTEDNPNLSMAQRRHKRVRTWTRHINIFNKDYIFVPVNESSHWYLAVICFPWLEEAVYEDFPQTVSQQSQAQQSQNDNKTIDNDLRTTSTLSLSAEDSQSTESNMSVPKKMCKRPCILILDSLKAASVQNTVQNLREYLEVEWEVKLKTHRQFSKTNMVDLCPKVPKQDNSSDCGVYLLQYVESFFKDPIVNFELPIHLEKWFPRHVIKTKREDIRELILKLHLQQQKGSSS
SENP6 block – SENP6 protease inhibitors, primary screen, biochemical, luminescence, uHTS. actives 1.8% (n = 330,000). Recombinant SENP6 catalytic domain, aminoluciferin luminescence. inhibition, % at 10 µM. Sentrin-specific protease 6 (Homo sapiens), Q9GZR1;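 active means inhibition above about 50% at the single tested dose, limit read from the data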
SENP8 conf – SENP8 protease inhibitors, retest, confirmation, biochemical, luminescence, single concentration. shares compounds with SENP7 block. Recombinant SENP8, Z-RLRGG-aminoluciferin luminescence, 60 min. inhibition, % at 12.5 µM. actives 40% (n = 6,200);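 active means mean inhibition across replicates above about 50%, limit read from the data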
SENP6 conf – SENP6 protease inhibitors, confirmation, biochemical, luminescence, single concentration | shares compounds with SENP7 block | recombinant SENP6, Z-RLRGG-aminoluciferin luminescence | inhibition, % at 12.5 µM | actives 58% (n = 6,200) | AID 488915, 2010
SENP7 confirm – SENP7 protease inhibitors, retest, confirmation, biochemical, luminescence, single concentration. shares compounds with SENP7 block. recombinant SENP7, Z-RLRGG-aminoluciferin luminescence, 40 min. inhibition, % at 12.5 µM. actives 69% (n = 6,200). AID 488917, 2010
Casp3 SENP sel – caspase-3 protease inhibitors, confirmation, selectivity assay for SENP inhibitor project, biochemical, single concentration | shares compounds with SENP7 block | purified caspase-3, Z-DEVD-aminoluciferin luminescence, 60 min | inhibition, % at 12.5 µM | actives 60% (n = 6,200) | AID 488918, 2010;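 active means mean inhibition above about 50%, limit read from the data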
SENP luc ctr – interferes with luciferase luminescence in SENP counter-screen | shares compounds with SENP7 block | Pre-incubated SENP8/Z-RLRGG-aminoluciferin, luciferase luminescence interference | inhibition, % at 12.5 µM | actives 39% (n = 6,200) | AID 488919;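 active means mean inhibition above about 50% when retested at one dose, limit read from the data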
Large screens that a line does not name were inactive (follow-up assays come after a bar, where shown).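 How the source made its calls, unless noted: active means mean inhibition above about 50% in the one-dose retest (limit read from the data); inactive means the rest.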

O=C(N/N=C/c1c[nH]c2ccccc12)c1cc(Br)ccc1O	none
COc1ccccc1C(=O)Oc1cc(C)[nH]c(=O)c1[N+](=O)[O-]	none
Cc1ccc(C(=O)O)c(C(=O)Nc2nc3ccccc3s2)c1	SENP8 block-1 67.2, SENP6 block 69.2 | SENP8 conf 90.0 | SENP6 conf 90.8 | SENP7 confirm 100.2 | Casp3 SENP sel 95.0 | SENP luc ctr 75.5
CS(=O)(=O)c1ccc2nc(NC(=O)c3cccs3)sc2c1	SENP8 block-1 83.7, SENP7 block 88.6, SENP6 block 90.5 | SENP8 conf inactive | SENP6 conf 78.6 | SENP7 confirm 95.0 | Casp3 SENP sel 88.2 | SENP luc ctr 59.8
O=C(c1cnc(Cc2c[nH]c3ccccc23)c(I)c1)N1CCOCC1	none (no result: SENP8 block-1, SENP7 block, SENP6 block)
O=C(Nc1ccc(NC(=O)c2ccc3c(c2)OCCO3)cc1)c1ccccc1	none
O=C(Nc1sc2c(c1C(=O)O)CCCC2)c1cccc(Cl)c1	SENP8 block-1 91, SENP6 block 92 | SENP8 conf 96 | SENP6 conf 96 | SENP7 confirm 99 | Casp3 SENP sel 87 | SENP luc ctr 96
CCCCCCCCN1C(=O)[C@H](CC(=O)NCc2ccccc2)C[C@@]2(C(=O)OC)CC(C)(C)CC=C12	none (no result: SENP8 block-1, SENP7 block, SENP6 block)
CCOc1ccc(C(=O)Nc2cccc(C(=O)O)c2C)cc1Cl	SENP8 block-1 92.5, SENP7 block 98.2, SENP6 block 99.6 | SENP8 conf 97.3 | SENP6 conf 97.5 | SENP7 confirm 101.6 | Casp3 SENP sel 80.5 | SENP luc ctr 96.6
O=C(Cc1ccccc1)O/N=C1\CCCc2ccccc21	none
N#Cc1ccsc1NC(=O)CSc1nncs1	SENP8 block-1 95, SENP7 block 97, SENP6 block 95 | SENP8 conf 97 | SENP6 conf 97 | SENP7 confirm 102 | Casp3 SENP sel 98 | SENP luc ctr 84
CCOC(=O)c1csc(Nc2nc3ccc(F)cc3s2)n1	SENP6 block 58.0 | SENP8 conf inactive | SENP6 conf inactive | SENP7 confirm inactive | Casp3 SENP sel inactive | SENP luc ctr inactive
Cc1cccc(/C(N)=N/OC(=O)c2ccc(F)cc2)c1	SENP8 block-1 96, SENP7 block 99, SENP6 block 98 | SENP8 conf 98 | SENP6 conf 98 | SENP7 confirm 102 | Casp3 SENP sel 98 | SENP luc ctr 89
Cc1c(NC(=S)N/N=C\c2ccccc2O)c(=O)n(-c2ccccc2)n1C	none
CC(C)(C)OC(=O)NCCc1onc(-c2ccccc2F)c1C(=O)O	none (no result: SENP8 block-1, SENP7 block, SENP6 block)
COc1ccc(C(=O)Nc2cccc(OC)c2)cc1	SENP8 block-1 79.2, SENP7 block 91.9, SENP6 block 86.3 | SENP8 conf inactive | SENP6 conf 91.5 | SENP7 confirm 100.6 | Casp3 SENP sel 95.8 | SENP luc ctr 90.7
COCCCNc1nc2c(c(=O)[nH]c(=O)n2C)n1CCCc1ccccc1	none
CCCc1nc(SCC(=O)N2CCc3ccccc3C2)c2ccccc2n1	SENP7 block 98 | SENP8 conf inactive | SENP6 conf inactive | SENP7 confirm inactive | Casp3 SENP sel inactive | SENP luc ctr inactive
COCCCN1C(=O)C(CC(=O)NCc2cccs2)CC(C(=O)N2CCCCCC2)=C1C (configuration not stated)	none (no result: SENP8 block-1, SENP7 block, SENP6 block)
Cc1[nH]nc(SCC(=O)N2CCCCCC2)c1[N+](=O)[O-]	SENP8 block-1 52 | SENP8 conf 98 | SENP6 conf 100 | SENP7 confirm 103 | Casp3 SENP sel 99 | SENP luc ctr 88
O=C(N/N=C/c1c[nH]c2ccccc12)c1cccc([N+](=O)[O-])c1	none
O=c1[nH]c(Nc2ccccc2Cl)cc2ccccc12	SENP8 block-1 95.9, SENP7 block 92.4, SENP6 block 99.4 | SENP8 conf 57.0 | SENP6 conf 86.3 | SENP7 confirm 68.6 | Casp3 SENP sel inactive | SENP luc ctr inactive
Cc1ccc(N2CCN(C(CCc3ccccc3)C(=O)Nc3c(C)cccc3C)CC2)cc1 (configuration not stated)	none (no result: SENP8 block-1, SENP7 block, SENP6 block)
COc1cccc(NC(=O)c2ccc(NC(=O)C(C)C)cc2)c1	SENP8 block-1 54.8, SENP7 block 74.6, SENP6 block 72.8 | SENP8 conf inactive | SENP6 conf 56.3 | SENP7 confirm 84.7 | Casp3 SENP sel 74.5 | SENP luc ctr inactive
CCCC(=O)N1CCCC(c2cc(C(=O)Nc3ccccc3)no2)C1 (configuration not stated)	none (no result: SENP8 block-1, SENP7 block, SENP6 block)
Cc1nc(Nc2ccc(C(=O)O)cc2)sc1-c1ccccc1	SENP8 block-1 96, SENP7 block 100, SENP6 block 95 | SENP8 conf 72 | SENP6 conf 92 | SENP7 confirm 67 | Casp3 SENP sel inactive | SENP luc ctr inactive
CC(=O)Nc1cccc(C(=O)NN2C(=O)NC3(CCC(C)CC3)C2=O)c1 (configuration not stated)	none (no result: SENP8 block-1, SENP7 block, SENP6 block)
Oc1ccc(/C=N/Nc2cccc(Cl)n2)c(O)c1	SENP8 block-1 97, SENP7 block 98, SENP6 block 97 | SENP8 conf 99 | SENP6 conf 99 | SENP7 confirm 102 | Casp3 SENP sel 96 | SENP luc ctr 98
c1ccc(-c2nc3ccccc3s2)nc1	SENP8 block-1 76, SENP7 block 79, SENP6 block 90 | SENP8 conf inactive | SENP6 conf 89 | SENP7 confirm 99 | Casp3 SENP sel 89 | SENP luc ctr inactive

Screens: PubChem, Sanford-Burnham Center for Chemical Genomics
